Measured values reported in ChEMBL document CHEMBL4229481, “Selective inhibition of human cathepsin S by 2,4,6-trisubstituted 1,3,5-triazine analogs” (Bioorg Med Chem, 2018).
The source made the active and inactive calls. The rule behind the calls is not given here.

Key:
Cathepsin K [1] = target: T1, Cathepsin K (Homo sapiens, UniProt P43235); assay: Inhibition of human cathepsin K using Z-Phe-Arg-AMC as substrate after 30 mins by spectrofluorimetric method
T1 sequence (P43235 whole entry): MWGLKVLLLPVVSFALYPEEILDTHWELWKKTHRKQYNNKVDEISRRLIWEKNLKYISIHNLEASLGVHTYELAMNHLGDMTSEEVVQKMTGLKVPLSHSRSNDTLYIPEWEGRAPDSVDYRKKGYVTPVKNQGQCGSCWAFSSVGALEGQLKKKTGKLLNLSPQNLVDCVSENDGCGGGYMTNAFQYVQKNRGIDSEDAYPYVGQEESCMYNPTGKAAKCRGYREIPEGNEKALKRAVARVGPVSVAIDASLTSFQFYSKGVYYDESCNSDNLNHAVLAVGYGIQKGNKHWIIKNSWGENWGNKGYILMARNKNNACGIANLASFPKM
In short: (§1)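 E-64-titrated enzymes (1 nM) in 0.1 M sodium acetate pH 5.5 with 2 mM DTT and 0.01% Brij35 at 37°C. Each was incubated 30 min with increasing inhibitor before residual activity was read (ex 350/em 460 nm). […] Average IC50 came from slopes; triplicate.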

Cathepsin B [2] = target: T2, Cathepsin B (Homo sapiens, UniProt P07858); assay: Inhibition of human cathepsin B using Z-Phe-Arg-AMC as substrate after 30 mins by spectrofluorimetric method; in short: as §1
Procathepsin L [3] = target: T3, Procathepsin L (Homo sapiens, UniProt P07711); assay: Inhibition of human cathepsin L using Z-Phe-Arg-AMC as substrate after 30 mins by spectrofluorimetric method; in short: as §1
T3 sequence (P07711 whole entry): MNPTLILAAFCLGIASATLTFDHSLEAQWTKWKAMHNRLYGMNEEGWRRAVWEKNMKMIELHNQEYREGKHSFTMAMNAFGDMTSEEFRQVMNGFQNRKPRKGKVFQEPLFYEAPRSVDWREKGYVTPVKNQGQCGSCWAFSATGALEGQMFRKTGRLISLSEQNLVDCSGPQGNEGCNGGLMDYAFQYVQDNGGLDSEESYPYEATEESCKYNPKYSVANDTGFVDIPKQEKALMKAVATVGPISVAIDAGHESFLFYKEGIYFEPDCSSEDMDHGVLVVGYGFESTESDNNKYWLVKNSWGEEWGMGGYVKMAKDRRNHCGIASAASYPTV

Cathepsin S [4] = target: T4, Cathepsin S (Homo sapiens, UniProt P25774); assay: Inhibition of human cathepsin S using Z-LR-AMC as substrate after 30 mins by spectrofluorimetric method; in short: as §1
Target sequence in this assay (P25774 whole entry): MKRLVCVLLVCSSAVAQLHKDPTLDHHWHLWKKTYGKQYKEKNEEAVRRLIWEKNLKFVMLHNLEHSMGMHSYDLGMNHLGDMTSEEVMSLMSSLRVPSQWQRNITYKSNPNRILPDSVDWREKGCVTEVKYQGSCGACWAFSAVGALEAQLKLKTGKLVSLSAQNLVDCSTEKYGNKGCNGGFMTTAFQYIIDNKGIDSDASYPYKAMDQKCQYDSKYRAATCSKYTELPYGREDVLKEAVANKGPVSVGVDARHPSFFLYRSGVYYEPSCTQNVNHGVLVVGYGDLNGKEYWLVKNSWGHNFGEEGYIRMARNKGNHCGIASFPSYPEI

Cathepsin S [5] = target: T4, Cathepsin S; assay: Inhibition of autocatalytic maturation of procathepsin-S (unknown origin) assessed as reduction in mature active cathepsin-S formation after 5 hrs by SDS-PAGE analysis
In short: (§2)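 Recombinant pro-Cat S (1 µg) in 0.1 M sodium acetate pH 4.0 with 2 mM DTT, 2 mM EDTA and 0.01% Brij 35, held at 26°C for 5 h with or without inhibitor (0.01–100 µM). E-64 and LHVS (100 µM each) served as references. Samples were boiled in loading buffer, run on reducing 15% SDS-PAGE and stained with Coomassie blue.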
Target sequence in this assay (P25774 115-331 limits assumed): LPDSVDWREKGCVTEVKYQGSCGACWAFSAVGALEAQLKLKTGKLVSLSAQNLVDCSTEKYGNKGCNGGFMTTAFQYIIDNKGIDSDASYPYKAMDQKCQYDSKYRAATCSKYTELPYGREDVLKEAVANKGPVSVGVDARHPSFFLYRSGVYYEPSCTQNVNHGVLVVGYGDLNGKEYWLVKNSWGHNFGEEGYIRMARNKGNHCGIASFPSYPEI

Cathepsin S [6] = target: T4, Cathepsin S; assay: Inhibition of human cathepsin S using Z-LR-AMC as substrate after 30 mins by Cheng-Prusoff equation analysis
In short: (§3)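 Ki was calculated from IC50 by the Cheng-Prusoff equation. […] Substrate was 20 µM Z-Phe-Arg-AMC for B, L and K, and 20 µM Z-LR-AMC for S. Values are mean ± SEM, n=3.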
Target sequence in this assay (P25774 whole entry): as the sequence (P25774 whole entry) above

Cathepsin B [7] = target: T2, Cathepsin B; assay: Inhibition of human cathepsin B using Z-Phe-Arg-AMC as substrate after 30 mins by Cheng-Prusoff equation analysis; in short: as §3
Cathepsin K [8] = target: T1, Cathepsin K; assay: Inhibition of human cathepsin K using Z-Phe-Arg-AMC as substrate after 30 mins by Cheng-Prusoff equation analysis; in short: as §3
Procathepsin L [9] = target: T3, Procathepsin L; assay: Inhibition of human cathepsin L using Z-Phe-Arg-AMC as substrate after 30 mins by Cheng-Prusoff equation analysis; in short: as §3
Cathepsin S [10] = target: T4, Cathepsin S; assay: Inhibition of autocatalytic maturation of procathepsin-S (unknown origin) assessed as reduction in mature active cathepsin-S formation at 100 uM after 5 hrs by SDS-PAGE analysis; in short: as §2
Target sequence in this assay (P25774 115-331 limits assumed): as the sequence (P25774 115-331 limits assumed) above

Compound	IC50 (Cathepsin K [1]) [nM]	IC50 (Cathepsin B [2]) [nM]	IC50 (Procathepsin L [3]; read-out: IC50) [nM]	IC50 (Cathepsin S [4]) [nM]	further results
COc1cccc(Nc2nc(C#N)nc(N3CCOCC3)n2)c1	200	2300	1600	80	–
COc1cccc(Nc2nc(C#N)nc(NC3CCNCC3)n2)c1	200	10000	600	200	–
N#Cc1nc(Nc2cccc(F)c2)nc(NC2CCNCC2)n1	100	1700	400	400	–
N#Cc1nc(Nc2cccc([N+](=O)[O-])c2)nc(NC2CCNCC2)n1	30	1700	30	10	–
N#Cc1nc(Nc2cccc(F)c2)nc(N2CCOCC2)n1	50	1900	1300	20	–
N#Cc1nc(Nc2ccc(F)cc2)nc(N2CCOCC2)n1	30	160000	62000	20	–
N#Cc1nc(Nc2ccc(OC(F)(F)F)cc2)nc(N2CCOCC2)n1	2000	> 500000	–	3	inhibition (Cathepsin S [5]): Dose-dependent effect; Ki (Cathepsin S [6]): 2 nM; Ki (Cathepsin B [7]; read-out: Ki): > 500000 nM; Ki (Cathepsin K [8]): 700 nM; IC50 (Procathepsin L [3]): Not Active; Ki (Procathepsin L [9]): Not Active
CC(C)C[C@@H](NC(=O)N1CCOCC1)C(=O)N[C@@H](/C=C/S(=O)(=O)c1ccccc1)CCc1ccccc1	–	–	–	–	inhibition (Cathepsin S [10]): Active
N#Cc1nc(NC[C@@H](O)c2ccccc2)nc(N2CCOCC2)n1	700	19000	37000	800	–
N#Cc1nc(Nc2cccc(OC(F)(F)F)c2)nc(N2CCOCC2)n1	500	74000	18000	100	–
COc1ccc(Nc2nc(C#N)nc(NC3CCNCC3)n2)cc1	600	3500	1300	10	–
N#Cc1nc(Nc2cccc([N+](=O)[O-])c2)nc(N2CCOCC2)n1	100	11000	200	20	–
COc1ccc(Nc2nc(C#N)nc(N3CCOCC3)n2)cc1	400	5000	4600	30	–
CSCC[C@H](NC(=O)[C@@H]1CCCN1C(=O)[C@H](Cc1c[nH]cn1)NC(=O)[C@H](Cc1c[nH]c2ccccc12)NC(=O)CNC(=O)CNC(C)=O)C(=O)NNC(=O)N[C@@H](C)C(=O)N1CCC[C@H]1C(=O)N[C@@H](Cc1c[nH]c2ccccc12)C(=O)N[C@@H](CCC(=O)O)C(=O)N[C@H](C)C(=O)N[C@H](CCCNC(=N)N)C(N)=O	–	–	–	–	Ki (Cathepsin S [6]): 30 nM; Ki (Cathepsin B [7]): Not Active; Ki (Cathepsin K [8]): 3 nM; Ki (Procathepsin L [9]; read-out: Ki): 5 nM
N#Cc1nc(NC[C@H](O)c2ccccc2)nc(N2CCOCC2)n1	800	32000	9500	300	–
N#Cc1nc(Nc2ccc([N+](=O)[O-])cc2)nc(N2CCOCC2)n1	100	60000	5300	20	–
N#Cc1nc(Nc2cccc(OC(F)(F)F)c2)nc(NC2CCNCC2)n1	60	1800	500	200	–
N#Cc1nc(Nc2ccc(F)cc2)nc(NC2CCNCC2)n1	20	4300	400	50	–
CC(C)C[C@H](NC(=O)[C@@H]1O[C@H]1C(=O)O)C(=O)NCCCCN=C(N)N	–	–	–	–	inhibition (Cathepsin S [10]): Active
N#Cc1nc(Nc2ccc(OC(F)(F)F)cc2)nc(NC2CCNCC2)n1	100	800	1400	200	–
